# Assay results published in ChEMBL document CHEMBL4610084, “Antibacterial and ATP Synthesis Modulating Compounds from Salvia tingitana” (2020).
# Assays:
# Staphylococcus warneri = experiment: Antibacterial activity against Methicillin-resistant Staphylococcus warneri MB74 after 24 hrs by microdilution assay; assay type: functional; settings: MB74, 24 h
# How it was run: (§1)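 Broth microdilution MIC, run as in an earlier cited report. Strains are clinical isolates identified by standard methods and MALDI-TOF; E. faecalis MB19 and MB51 are Ligurian seawater isolates. Highest concentration tested was 128 μg/mL. MICs are given in μg/mL and μM, with oxacillin and vancomycin as reference antibiotics.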
# [1] = tested on: Enterococcus casseliflavus; experiment: Antibacterial activity against Vancomycin resistant Enterococcus casseliflavus MB159 after 24 hrs by microdilution assay; assay type: functional; settings: MB159, 24 h; how it was run: as §1
# Staphylococcus simulans = experiment: Antibacterial activity against Staphylococcus simulans MB94 after 24 hrs by microdilution assay; assay type: functional; settings: MB94, 24 h
# How it was run: (§2)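 Broth microdilution MIC against clinical or seawater-isolated strains (identified by standard procedures and MALDI-TOF), with compound solutions and testing as in earlier work. MIC reported in μg/mL and μM.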
# Enterococcus faecalis [2] = experiment: Antibacterial activity against Vancomycin resistant Enterococcus faecalis MB19 after 24 hrs by microdilution assay; assay type: functional; settings: MB19, 24 h; how it was run: as §1
# Enterococcus faecalis [3] = experiment: Antibacterial activity against Enterococcus faecalis MB76 after 24 hrs by microdilution assay; assay type: functional; settings: MB76, 24 h; how it was run: as §1
# [4] = tested on: Staphylococcus epidermidis; experiment: Antibacterial activity against Methicillin-resistant Staphylococcus epidermidis MB169 after 24 hrs by microdilution assay; assay type: functional; settings: MB169, 24 h; how it was run: as §1
# Enterococcus faecalis [5] = experiment: Bacteriostatic activity against Enterococcus faecalis MB1 assessed as ratio of reduction in bacterial growth at 4 times MIC by time kill assay; assay type: functional
# How it was run: (§3)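 Time-kill curves: viable cell counts of susceptible strains recorded with or without compound at 4 × MIC.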
# Staphylococcus aureus [6] = experiment: Antibacterial activity against Methicillin-resistant Staphylococcus aureus MB188 after 24 hrs by microdilution assay; assay type: functional; settings: MB188, 24 h; how it was run: as §1
# [7] = tested on: Staphylococcus saprophyticus; experiment: Antibacterial activity against Staphylococcus saprophyticus MB41 after 24 hrs by microdilution assay; assay type: functional; settings: MB41, 24 h; how it was run: as §2
# [8] = tested on: Staphylococcus lugdunensis; experiment: Antibacterial activity against Staphylococcus lugdunensis MB96 after 24 hrs by microdilution assay; assay type: functional; settings: MB96, 24 h; how it was run: as §2
# Bos taurus [9] = species on record: Bos taurus; experiment: Modulation of ATP synthase in bovine rod outer segments assessed as inhibition of ATP production at 80 ug/ml in presence of Ap5A adenylate kinase inhibitor by luciferin/luciferase chemiluminescent method relative to control
# How it was run: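 Bovine rod OS (5 μg) preincubated 5 min at 37 °C in Tris/HCl pH 7.4 with KCl, EGTA, MgCl2, 0.6 mM ouabain, 0.25 mM Ap5A, 5 mM KH2PO4, 20 mM succinate, 0.35 mM NADH and ampicillin. Synthesis started with 0.1 mM ADP and stopped with perchloric acid. ATP read by luciferin/luciferase luminescence. Samples at 80 μg/mL; 30 μM resveratrol as positive control. Triplicates, ANOVA/Bonferroni.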
# Enterococcus faecalis [10] = experiment: Antibacterial activity against Vancomycin resistant Enterococcus faecalis MB51 after 24 hrs by microdilution assay; assay type: functional; settings: MB51, 24 h; how it was run: as §1
# Enterococcus faecium [11] = experiment: Bacteriostatic activity against Enterococcus faecium MB152 assessed as ratio of reduction in bacterial growth by measuring order of magnitude at 4 times MIC by time kill assay; assay type: functional; how it was run: as §3
# Enterococcus gallinarum = experiment: Antibacterial activity against Vancomycin resistant Enterococcus gallinarum MB111 after 24 hrs by microdilution assay; assay type: functional; settings: MB111, 24 h; how it was run: as §1
# Staphylococcus capitis = experiment: Antibacterial activity against Methicillin-resistant Staphylococcus capitis MB71 after 24 hrs by microdilution assay; assay type: functional; settings: MB71, 24 h; how it was run: as §1
# Staphylococcus aureus [12] = experiment: Antibacterial activity against Methicillin-resistant Staphylococcus aureus MB18 after 24 hrs by microdilution assay; assay type: functional; settings: MB18, 24 h; how it was run: as §1
# [13] = tested on: Staphylococcus haemolyticus; experiment: Antibacterial activity against Methicillin-resistant Staphylococcus haemolyticus MB115 after 24 hrs by microdilution assay; assay type: functional; settings: MB115, 24 h; how it was run: as §1
# Enterococcus faecium [14] = experiment: Antibacterial activity against Enterococcus faecium MB152 after 24 hrs by microdilution assay; assay type: functional; settings: MB152, 24 h; how it was run: as §2
# Enterococcus avium = experiment: Antibacterial activity against Enterococcus avium MB119 after 24 hrs by microdilution assay; assay type: functional; settings: MB119, 24 h; how it was run: as §2
# Enterococcus faecium [15] = experiment: Antibacterial activity against Enterococcus faecium MB2 after 24 hrs by microdilution assay; assay type: functional; settings: MB2, 24 h; how it was run: as §2
# Enterococcus faecium [16] = experiment: Antibacterial activity against Enterococcus faecium MB3 after 24 hrs by microdilution assay; assay type: functional; settings: MB3, 24 h; how it was run: as §2
# [17] = tested on: Staphylococcus epidermidis; experiment: Antibacterial activity against Methicillin-resistant Staphylococcus epidermidis MB165 after 24 hrs by microdilution assay; assay type: functional; settings: MB165, 24 h; how it was run: as §1
# Enterococcus durans = experiment: Antibacterial activity against Enterococcus durans MB113 after 24 hrs by microdilution assay; assay type: functional; settings: MB113, 24 h; how it was run: as §2
# Staphylococcus hominis = experiment: Antibacterial activity against Methicillin-resistant Staphylococcus hominis MB124 after 24 hrs by microdilution assay; assay type: functional; settings: MB124, 24 h; how it was run: as §1
# Enterococcus faecalis [18] = experiment: Antibacterial activity against Vancomycin resistant Enterococcus faecalis MB1 after 24 hrs by microdilution assay; assay type: functional; settings: MB1, 24 h; how it was run: as §1
# Bos taurus [19] = species on record: Bos taurus; experiment: Modulation of ATP synthase in bovine rod outer segments assessed as inhibition of ATP hydrolysis at 80 ug/ml in presence of Ap5A adenylate kinase inhibitor by pyruvate kinase/lactate dehydrogenase assay relative to control
# Enterococcus faecium [20] = experiment: Modulation of ATP synthase in Enterococcus faecium MB152 assessed as inhibition of ATP production at 5 times MIC after 2 hrs by BacTiter-Glo Assay
# How it was run: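 Whole-cell ATP assay. VRE strain grown overnight in Mueller Hinton broth at 37 °C, diluted 1:10^6 in fresh broth and grown 2 h, then adjusted by OD600. Manool added at 5 × MIC. Samples taken at 0 and 2 h and mixed 1:1 with BacTiter-Glo for 5 min at room temperature. Luminescence converted via an ATP standard curve (1–0.001 pmol) to pmol/cfu. Broth serves as negative control. Three experiments in triplicate, Student's t test.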
Compound,MIC (Staphylococcus warneri),MIC [1],MIC (Staphylococcus simulans),MIC (Enterococcus faecalis [2]),MIC (Enterococcus faecalis [3]),MIC [4],MIC (Staphylococcus aureus [6]),MIC [7],MIC [8],MIC (Enterococcus faecalis [10]),MIC (Enterococcus gallinarum),MIC (Staphylococcus capitis),MIC (Staphylococcus aureus [12]),MIC [13],MIC (Enterococcus faecium [14]),MIC (Enterococcus avium),MIC (Enterococcus faecium [15]),MIC (Enterococcus faecium [16]),MIC [17],MIC (Enterococcus durans),further results
COC(=O)[C@]1(C)CCC[C@@]2(C)[C@H]1[C@@H](O)C[C@@](C)(O)[C@@H]2CC/C(C)=C/C[C@H]1OC(=O)C=C1C,286 µM,143 µM,> 128 µg/mL,286 µM,286 µM,> 128 µg/mL,> 128 µg/mL,> 128 µg/mL,> 128 µg/mL,143 µM,286 µM,286 µM,286 µM,> 128 µg/mL,143 µM,143 µM,286 µM,286 µM,286 µM,286 µM,Ratio (Enterococcus faecalis [5]): 1 - 2; inhibition (Bos taurus [9]): 60%; Ratio (Enterococcus faecium [11]): 1 - 2; MIC (Staphylococcus hominis): 286 µM; MIC (Enterococcus faecalis [18]): 143 µM
COC1O[C@H]2C[C@@](C)(O)[C@H](CC/C(C)=C/[C@H](O)[C@H]3OC(=O)C=C3C)[C@@]3(C)CCC[C@]1(C)[C@H]23 (some centres undefined),> 128 µg/mL,286 µM,> 128 µg/mL,286 µM,143 µM,286 µM,> 128 µg/mL,286 µM,> 128 µg/mL,143 µM,143 µM,286 µM,286 µM,> 128 µg/mL,286 µM,143 µM,286 µM,143 µM,> 128 µg/mL,> 128 µg/mL,MIC (Staphylococcus hominis): 286 µM; MIC (Enterococcus faecalis [18]): 143 µM
CC1=CC(=O)O[C@@H]1C/C=C(\C)CC[C@@H]1[C@@]2(C)CCC[C@@]3(C)C(=O)O[C@@H](C[C@@]1(C)O)[C@H]23,308 µM,308 µM,> 128 µg/mL,308 µM,308 µM,> 128 µg/mL,> 128 µg/mL,> 128 µg/mL,308 µM,154 µM,154 µM,154 µM,308 µM,> 128 µg/mL,308 µM,154 µM,> 128 µg/mL,308 µM,308 µM,> 128 µg/mL,Ratio (Enterococcus faecalis [5]): 1 - 2; inhibition (Bos taurus [9]): 79%; Ratio (Enterococcus faecium [11]): 1 - 2; MIC (Staphylococcus hominis): > 128 µg/mL; MIC (Enterococcus faecalis [18]): 154 µM
COC(=O)[C@]1(C)CCC[C@]2(C)[C@H]3CCC(C)(/C=C/c4occc4C)O[C@]3(C)CC[C@H]21 (some centres undefined),309 µM,309 µM,> 128 µg/mL,309 µM,309 µM,155 µM,> 128 µg/mL,309 µM,> 128 µg/mL,309 µM,309 µM,155 µM,309 µM,> 128 µg/mL,> 128 µg/mL,> 128 µg/mL,309 µM,309 µM,309 µM,> 128 µg/mL,MIC (Staphylococcus hominis): 309 µM; MIC (Enterococcus faecalis [18]): > 128 µg/mL
COC(=O)[C@]1(C)CCC[C@@]2(C)[C@H]1CC[C@@](C)(O)[C@@H]2CC/C(C)=C/C[C@H]1OC(=O)C=C1C,148 µM,296 µM,> 128 µg/mL,148 µM,148 µM,> 128 µg/mL,296 µM,296 µM,296 µM,296 µM,148 µM,148 µM,> 128 µg/mL,296 µM,296 µM,296 µM,296 µM,148 µM,296 µM,296 µM,MIC (Staphylococcus hominis): 296 µM; MIC (Enterococcus faecalis [18]): 74.1 µM
C=C[C@@](C)(O)CC[C@H]1C(=C)CC[C@H]2C(C)(C)CCC[C@]12C [MANOOL],> 128 µg/mL,55 µM,> 128 µg/mL,110 µM,110 µM,> 128 µg/mL,> 128 µg/mL,> 128 µg/mL,> 128 µg/mL,55 µM,14 µM,> 128 µg/mL,> 128 µg/mL,> 128 µg/mL,28 µM,28 µM,14 µM,28 µM,> 128 µg/mL,55 µM,inhibition (Bos taurus [19]): 92%; Ratio (Enterococcus faecalis [5]): 1 - 2; inhibition (Bos taurus [9]): 60%; Ratio (Enterococcus faecium [11]): 1 - 2; inhibition (Enterococcus faecium [20]): 30%; MIC (Staphylococcus hominis): > 128 µg/mL; MIC (Enterococcus faecalis [18]): 55 µM
COC(=O)[C@]1(C)CCC[C@@]2(C)[C@H]1[C@@H](O)C[C@@](C)(O)[C@@H]2CC/C(C)=C/[C@H](O)[C@H]1OC(=O)C=C1C,138 µM,276 µM,> 128 µg/mL,276 µM,276 µM,> 128 µg/mL,> 128 µg/mL,> 128 µg/mL,> 128 µg/mL,138 µM,276 µM,276 µM,276 µM,276 µM,138 µM,138 µM,276 µM,276 µM,276 µM,138 µM,MIC (Staphylococcus hominis): 138 µM; MIC (Enterococcus faecalis [18]): 138 µM
CC1=CC(=O)O[C@@H]1C/C=C(\C)CC[C@@H]1[C@@]2(C)CCC[C@@](C)(CO)[C@@H]2[C@@H](O)C[C@@]1(C)O,> 128 µg/mL,> 128 µg/mL,> 128 µg/mL,> 128 µg/mL,> 128 µg/mL,> 128 µg/mL,> 128 µg/mL,> 128 µg/mL,> 128 µg/mL,> 128 µg/mL,> 128 µg/mL,> 128 µg/mL,> 128 µg/mL,> 128 µg/mL,> 128 µg/mL,> 128 µg/mL,> 128 µg/mL,> 128 µg/mL,> 128 µg/mL,> 128 µg/mL,MIC (Staphylococcus hominis): > 128 µg/mL; MIC (Enterococcus faecalis [18]): > 128 µg/mL
COC1O[C@H]2C[C@@](C)(O)[C@H](CC/C(C)=C/CC3OC(=O)C=C3C)[C@@]3(C)CCC[C@]1(C)[C@H]23 (some centres undefined),148 µM,148 µM,296 µM,148 µM,296 µM,148 µM,296 µM,296 µM,296 µM,296 µM,296 µM,74.1 µM,296 µM,296 µM,148 µM,296 µM,296 µM,296 µM,148 µM,296 µM,MIC (Staphylococcus hominis): 148 µM; MIC (Enterococcus faecalis [18]): 296 µM
